In article PMC3263504 (Cell Death and Differentiation, 2011):
No end group written: not given here. *: point of attachment. Biotin = O=C1N[C@H]2[C@H](CS[C@H]2CCCCC(=O)*)N1

Key:
GST-Dom3 = test: GST pull-down of full-length 3xFLAG-Bcl-2 proteins from COS-1 lysates; assay type: binding, mouse; conditions: lysates of transfected COS-1 cells, result in words
How it was run: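 Lysates (200 μg) of COS-1 cells transiently transfected with 3xFLAG-Bcl-2, K/D mutant or empty vector, incubated with purified GST-Dom3 (IP3R1 a.a. 923–1581, E. coli BL21(DE3)-expressed, PBS-dialyzed). Beads washed four times in 150 mM NaCl buffer without BSA, eluted in LDS 3 min at 95°C. Anti-FLAG western blot; bands quantified, normalized to GST binding; at least five independent experiments.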

C6 glioma cells [1] = test: PAC-1-induced apoptosis in C6 glioma cells; assay type: cell-based, rat; conditions: PAC-1 150 μM, 6 h
How it was run: (§1)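 C6 glioma monolayers in situ electroporated (100 V peak-to-peak, 500 µm electrode gap, low-conductivity sorbitol buffer) with 100 μM DTR and 20 μM peptide. Trigger applied in medium for 6 h: STS 2 μM or PAC-1 150 µM. Apoptosis stained with FITC-VAD-FMK (10 μM, 40 min, 37°C), PFA-fixed, DAPI. Five images inside and five outside the electroporated area; AI inside relative to outside, then vs vehicle (100%).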

GST = test: SPR, parental GST; assay type: binding; conditions: GST up to 40 μM, result in words
How it was run: (§2)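 SPR at 25°C. Biotinylated BH4 peptides (200 ng, 58.2 pmol, >80% pure) immobilized on a streptavidin chip in PBS/0.005% P20, pH 7.0. Analyte was GST-Dom3 or parental GST in PBS, 30 μl/min, several concentrations in random order; response in RU. Scrambled-peptide reference cell subtracted. Regeneration with 25 mM NaOH/0.002% SDS. At least three independent chips.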

GST-Dom3 IP3R1 = GST-Dom3 IP3R1 (Mus musculus, UniProt P11881); test: SPR, GST-Dom3 of IP3R1 on immobilized biotinylated BH4 peptides; assay type: binding; conditions: association phase, corrected for scrambled peptide, result in words
How it was run: as §2

IP3R = test: Unidirectional 45Ca2+-flux assay in saponin-permeabilized MEF cells; assay type: cell-based, mouse; conditions: for effect of alanine mutation on the inhibitory action of BH4-Bcl-2 on IICR: 60 μM mutant peptide, result in words; for effect on IICR (dose-response): 3 μM IP3, result in words
How it was run: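 MEF cells at 30°C permeabilized 10 min with 20 µg/ml saponin (imidazole-KCl, pH 6.8, 1 mM ATP, 1 mM EGTA). Stores loaded 45 min with 150 nM free 45Ca2+, 5 mM ATP, 10 mM NaN3. Efflux medium contained 1 mM EGTA and 4 μM thapsigargin, changed every 2 min. Peptides (alanine mutants 60 μM) added 4 min before IP3 (3 μM, 2 min, after 10 min efflux). Residual Ca2+ released with 2% SDS; read-out fractional loss (%/2 min).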

C6 glioma cells [2] = test: Staurosporine-induced apoptosis in C6 glioma cells; assay type: cell-based, rat; conditions: 6 h, result in words
How it was run: as §1

[3] = target: GST-Dom3 IP3R2 (a.a. 913–1562) (mouse, UniProt Q9Z329 913-1562); test: SPR
[4] = target: GST-Dom3 IP3R3 (a.a. 910–1427) (rat, UniProt Q63269 910-1427); test: SPR
[5] = target: GST-Dom3 (a.a. 923–1581 of IP3R1) (mouse, UniProt P11881 923-1581); test: SPR
Chain of GST-Dom3 (a.a. 923–1581 of IP3R1) (P11881 923-1581): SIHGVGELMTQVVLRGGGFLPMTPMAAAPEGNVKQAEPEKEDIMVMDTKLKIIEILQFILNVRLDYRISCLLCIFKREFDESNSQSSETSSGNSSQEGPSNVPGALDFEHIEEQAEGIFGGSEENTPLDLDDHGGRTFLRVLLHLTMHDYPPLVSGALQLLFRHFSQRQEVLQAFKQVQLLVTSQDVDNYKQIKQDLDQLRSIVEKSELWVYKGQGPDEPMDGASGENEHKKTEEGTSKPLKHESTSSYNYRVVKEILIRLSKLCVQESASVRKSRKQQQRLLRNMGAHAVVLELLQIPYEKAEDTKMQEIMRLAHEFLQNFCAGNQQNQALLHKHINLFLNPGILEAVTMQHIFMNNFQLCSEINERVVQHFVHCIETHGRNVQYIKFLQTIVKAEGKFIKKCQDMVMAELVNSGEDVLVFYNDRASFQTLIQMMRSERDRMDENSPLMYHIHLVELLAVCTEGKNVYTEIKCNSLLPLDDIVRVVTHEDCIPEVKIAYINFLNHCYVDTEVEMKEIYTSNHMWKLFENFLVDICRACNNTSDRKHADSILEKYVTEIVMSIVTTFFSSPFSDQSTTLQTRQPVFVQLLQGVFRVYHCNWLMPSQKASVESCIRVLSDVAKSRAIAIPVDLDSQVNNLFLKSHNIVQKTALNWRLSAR

Chain of GST-Dom3 IP3R1 (P11881 923-1581): as above
Chain of GST-Dom3 IP3R2 (a.a. 913–1562) (Q9Z329 913-1562): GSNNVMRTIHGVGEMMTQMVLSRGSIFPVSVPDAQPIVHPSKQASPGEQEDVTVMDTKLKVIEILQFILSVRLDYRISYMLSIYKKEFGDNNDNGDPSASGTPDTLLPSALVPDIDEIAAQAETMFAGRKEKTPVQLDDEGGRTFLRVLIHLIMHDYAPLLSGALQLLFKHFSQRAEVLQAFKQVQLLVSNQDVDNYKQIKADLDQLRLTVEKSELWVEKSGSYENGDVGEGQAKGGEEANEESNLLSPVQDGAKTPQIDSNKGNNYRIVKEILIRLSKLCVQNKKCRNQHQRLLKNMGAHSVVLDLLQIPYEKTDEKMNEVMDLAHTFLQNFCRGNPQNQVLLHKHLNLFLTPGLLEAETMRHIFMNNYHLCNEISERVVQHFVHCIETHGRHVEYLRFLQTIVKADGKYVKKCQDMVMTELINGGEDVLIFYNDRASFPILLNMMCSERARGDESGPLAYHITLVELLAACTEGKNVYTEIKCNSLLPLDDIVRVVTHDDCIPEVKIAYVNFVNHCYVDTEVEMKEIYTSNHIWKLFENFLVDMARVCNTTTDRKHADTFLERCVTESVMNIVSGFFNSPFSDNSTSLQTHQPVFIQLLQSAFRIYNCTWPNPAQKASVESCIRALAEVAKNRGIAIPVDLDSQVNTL
Chain of GST-Dom3 IP3R3 (a.a. 910–1427) (Q63269 910-1427): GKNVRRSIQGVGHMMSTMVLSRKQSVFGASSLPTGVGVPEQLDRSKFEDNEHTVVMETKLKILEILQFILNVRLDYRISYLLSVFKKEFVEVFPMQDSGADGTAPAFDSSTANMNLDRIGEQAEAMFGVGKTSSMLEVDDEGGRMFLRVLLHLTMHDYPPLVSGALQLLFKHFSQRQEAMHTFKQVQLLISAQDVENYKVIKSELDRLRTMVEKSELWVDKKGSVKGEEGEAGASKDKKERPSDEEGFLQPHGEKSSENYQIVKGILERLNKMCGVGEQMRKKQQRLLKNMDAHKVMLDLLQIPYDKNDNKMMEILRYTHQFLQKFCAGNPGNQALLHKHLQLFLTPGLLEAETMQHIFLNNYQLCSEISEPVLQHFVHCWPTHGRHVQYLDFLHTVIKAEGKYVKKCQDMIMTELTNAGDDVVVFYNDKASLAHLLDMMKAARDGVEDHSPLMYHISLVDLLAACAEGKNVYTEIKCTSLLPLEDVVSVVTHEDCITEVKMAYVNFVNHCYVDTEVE

## 3xFLAG-Bcl-2 K/D: full-length 3xFLAG-Bcl-2 with Lys17 mutated into Asp, expressed in COS-1 cells
GST-Dom3
  binding to GST-Dom3 compared with wild-type 3xFLAG-Bcl-2: severely compromised

## C=CCc1cccc(/C=N/NC(=O)CN2CCN(Cc3ccccc3)CC2)c1O [PAC-1]
C6 glioma cells [1]
  apoptosis, share of the cell population: ~15%

## Biotin-MSQSNRELVVDFLSYKLSQKGYSW [biotin-BH4-Bcl-Xl]
GST
  binding of GST (control): bound to neither

## Biotin-MSQSNRELVVKFLSYKLSQKGYSW [biotin-BH4-Bcl-Xl D/K]
GST-Dom3 IP3R1
  specific binding of GST-Dom3 (resonance units): able to bind GST-Dom3

## Biotin-RTGYANAEIVMKYIAEKLSAAGKEW [biotin-BH4-Bcl-2BIND, reference compound]
GST-Dom3 IP3R1
  specific binding of GST-Dom3 (resonance units): did not specifically bind

## H20A (RTGYDNREIVMKYIAYKLSQRGYEW)
IP3R
  effect of alanine mutation on the inhibitory action of BH4-Bcl-2 on IICR: largest effect on the inhibitory action

## K17A (RTGYDNREIVMAYIHYKLSQRGYEW)
IP3R
  effect of alanine mutation on the inhibitory action of BH4-Bcl-2 on IICR: largest effect on the inhibitory action

## NVYTEIKCNSLLPLDDIVRV [IDP]
C6 glioma cells [2]; IDP co-loaded with BH4-Bcl-2, STS 2 μM
  effect of IDP on BH4-Bcl-2-mediated protection against STS: completely suppressed
C6 glioma cells [2]; IDP co-loaded with BH4-Bcl-Xl, STS 2 μM
  effect of IDP on the protection by BH4-Bcl-Xl against STS: independent of IDP

## R26A (RTGYDNREIVMKYIHYKLSQAGYEW)
IP3R
  effect of alanine mutation on the inhibitory action of BH4-Bcl-2 on IICR: largest effect on the inhibitory action

## RTGYANAEIVMKYIAEKLSAAGKEW [BH4-Bcl-2BIND, reference compound]
IP3R
  effect on IICR (dose-response): did not inhibit IICR

## RTGYDNREIVMKYIHYKLSQRGYEW [BH4-Bcl-2 K/D]
IP3R
  effect on IICR (dose-response): largely ineffective

## WYEKQRSLHGIMYYVIEDRNTKGYR [BH4-Bcl-2SCR, reference compound]
IP3R
  effect on IICR (dose-response): did not inhibit IICR

## Y21A (RTGYDNREIVMKYIHAKLSQRGYEW)
IP3R
  effect of alanine mutation on the inhibitory action of BH4-Bcl-2 on IICR: largest effect on the inhibitory action

B1: Biotin-BH4-Bcl-2 (peptide)
peptide: Biotin-RTGYDNREIVMKYIHYKLSQRGYEW
[3]
  binding result: binds
[4]
  binding result: binds

B2: Biotin-BH4-Bcl-Xl D/K (peptide)
peptide: Biotin-MSQSNRELVVKFLSYKLSQKGYSW
[5]
  binding result: binds
